# ChEMBL document CHEMBL1144737, “Synthesis and antifungal activity of novel sulfoxide derivatives containing trimethoxyphenyl substituted 1,3,4-thiadiazole and 1,3,4-oxadiazole moiety” (Bioorg Med Chem, 2008)
# How the values were obtained:
# Fusarium graminearum [1] = assay: Antifungal activity against Gibberella zeae at 50 ug/ml by poison plate technique; format: functional
# Method in brief: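 Poison-plate (mycelial growth rate) test at a single final concentration in PDA. Fungus was pre-grown 4 days at 27±1 °C, and a 4 mm mycelial plug was placed at the plate centre and incubated 5 days at 27±1 °C. Acetone in sterile water was the untreated control. Triplicate plates were used; inhibition % = (C−T)/(C−0.4)×100 from colony diameters.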
# Fusarium oxysporum [2] = assay: Antifungal activity against Fusarium oxysporum at 50 ug/ml by poison plate technique; format: functional
# Method in brief: (§1)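 Poison plate method. Compound in PDA at 50 µg/mL final. Fungi precultured on PDA at 27 ± 1 °C for 4 days, then a ~4 mm mycelial disc was placed in the plate centre and incubated at 27 ± 1 °C for 5 days. Acetone in sterile water was the blank and hymexazol the positive control. Three replicates. Colony diameter was measured and I(%) = [(C − T)/(C − 0.4)] × 100.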
# Cytospora [3] = assay: Antifungal activity against Cytospora mandshurica at 50 ug/ml by poison plate technique; format: functional; method in brief: as §1
# Fusarium graminearum [4] = assay: Antifungal activity against Gibberella zeae by poison plate technique; format: functional, organism-based
# Method in brief: (§2)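 Poison-plate assay on PDA against nine plant-pathogenic fungi at 100, 50, 25, 12.5 and 6.25 in the medium. Cultures were grown 4 days at 27±1 °C, and 4 mm mycelial plugs were placed centrally on plates and incubated 5 days at 27±1 °C. Acetone in sterile water was the blank. Inhibition % = (C−T)/(C−0.4)×100 from colony diameters. EC50 was obtained by probit analysis, averaged from at least three separate analyses.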
# Cytospora [5] = assay: Antifungal activity against Cytospora mandshurica by poison plate technique; format: functional; method in brief: as §2
# Thanatephorus cucumeris = assay: Antifungal activity against Thanatephorus cucumeris by poison plate technique; format: functional, organism-based; method in brief: as §2
# Phytophthora infestans = assay: Antifungal activity against Phytophthora infestans by poison plate technique; format: functional, organism-based; method in brief: as §2
# Botrytis cinerea = assay: Antifungal activity against Botrytis cinerea by poison plate technique; format: functional, organism-based; method in brief: as §2
# Sclerotinia sclerotiorum [6] = assay: Antifungal activity against Sclerotinia sclerotiorum by poison plate technique; format: functional, organism-based; method in brief: as §2
# [7] = test system: Colletotrichum gloeosporioides; assay: Antifungal activity against Colletotrichum gloeosporioides by poison plate technique; format: functional, organism-based; method in brief: as §2
# Sclerotinia sclerotiorum [8] = assay: Effect on membrane permeability of Sclerotinia sclerotiorum at 100 ug/ml after 240 mins relative to control; format: functional, organism-based
# Method in brief: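 Washed S. sclerotiorum mycelium (1 g) was placed in tubes with the compound. Conductivity was read over time from 0 to 360 min, then after boiling and cooling. Relative permeability P% = (J1−J0)/(J2−J0)×100.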
# Sclerotinia sclerotiorum [9] = assay: Change in mycelial N-acetyl-glucosamine content in Sclerotinia sclerotiorum after 24 hrs; format: functional
# Method in brief: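 S. sclerotiorum was grown 15 days in Czapek broth shaken at 140 rpm and 27 °C, then dosed at 100 and sampled at 24 h. Dried mycelium (1.0 g) was ground in 0.05 mol/L Tris–HCl pH 7.5 and centrifuged at 15,000g, 4 °C. Supernatant with K2B4O7 was boiled 3 min, then 1% DMAB was added, 20 min at 36 °C, A544. Three repetitions.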
# Sclerotinia sclerotiorum [10] = assay: Change in mycelial chitinase activity in Sclerotinia sclerotiorum assessed as N-acetyl-glucosamine level after 24 hrs
# Method in brief: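 Mycelial extract came from S. sclerotiorum grown 15 days in shaken Czapek broth at 27 °C, dosed at 100 and harvested at 24 h, in Tris–HCl pH 7.5. Extract was incubated with colloidal chitin 1 h at 37 °C, boiled and centrifuged. Released GlcNAc was read with 0.8 M K2B4O7, boiling, 1% DMAB, 20 min at 36 °C, A544. The blank was boiled before incubation.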
# Sclerotinia sclerotiorum [11] = assay: Change in mycelial soluble protein content in Sclerotinia sclerotiorum after 24 hrs; format: functional
# Method in brief: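 Soluble protein was measured in extracts of S. sclerotiorum cultured 15 days in shaken Czapek broth at 27 °C, treated at 100 and harvested at 24 h. Dried mycelium was ground in 0.05 mol/L Tris–HCl pH 7.5 and centrifuged; absorbance was read at 595 nm with buffer blank. Three repetitions.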
# Fusarium oxysporum [12] = assay: Antifungal activity against Fusarium oxysporum by poison plate technique; format: functional, organism-based
# Method in brief: (§3)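 Poison plate mycelial growth assay on PDA at 100, 50, 25, 12.5 and 6.25 µg/mL. Mycelial discs were grown at 27 ± 1 °C for 5 days and radial colony growth was measured. EC50 was estimated by probit analysis and averaged from at least three separate analyses.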
# Rhizoctonia solani = assay: Antifungal activity against Rhizoctonia solani by poison plate technique; format: functional, organism-based; method in brief: as §3
# Sclerotinia sclerotiorum [13] = assay: Effect on sporule germination in Sclerotinia sclerotiorum assessed as germination ratio at 80 ug/ml; format: functional
# Method in brief: (§4)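 Compound was mixed into PDA at 0, 20, 40, 60, 80 and 100 µg/mL, and 0.5 mL spore suspension was spread per plate. Plates were incubated at 27 °C and checked every 2 h after 24 h. Germination was scored when control germination exceeded 90%, in three fields per dish, with three replicates. GR% = 100 × G/S.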
# Sclerotinia sclerotiorum [14] = assay: Effect on sporule germination in Sclerotinia sclerotiorum assessed as germination ratio at 100 ug/ml; format: functional; method in brief: as §4
# Sclerotinia sclerotiorum [15] = assay: Change in mycelial reducing sugar level in Sclerotinia sclerotiorum upto 3 hrs relative to control; format: functional; parameters: scale not given: the % may be the effect or the level left
# Method in brief: (§5)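 S. sclerotiorum was grown from six 4 mm discs in 90 mL Czapek medium, shaken at 140 rpm and 27 °C for 15 days. Compound was then added at 100 µg/mL. Mycelium was harvested at 0.5–24 h, ground in 0.05 mol/L Tris–HCl pH 7.5 and centrifuged at 15,000g, 4 °C, for 30 min. Three repetitions. Supernatant read-outs: reducing sugar by DNS at 540 nm against glucose; chitosan (D-GlcNAc) by K2B4O7/DMAB at 544 nm; pyruvate by DNPH/NaOH at 520 nm; protein at 595 nm. Tris–HCl blank.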
# Sclerotinia sclerotiorum [16] = assay: Change in mycelial reducing sugar level in Sclerotinia sclerotiorum after 24 hrs; format: functional; method in brief: as §5
# Sclerotinia sclerotiorum [17] = assay: Change in mycelial reducing sugar level in Sclerotinia sclerotiorum after 24 hrs relative to hymexazol; format: functional; parameters: scale not given: the % may be the effect or the level left; method in brief: as §5
# Sclerotinia sclerotiorum [18] = assay: Change in mycelial chitosan content in Sclerotinia sclerotiorum after 6 hrs; format: functional; method in brief: as §5
# Sclerotinia sclerotiorum [19] = assay: Change in mycelial soluble protein content in Sclerotinia sclerotiorum after 0.5 hr relative to control; format: functional; method in brief: as §5
# Sclerotinia sclerotiorum [20] = assay: Change in mycelial pyruvate content in Sclerotinia sclerotiorum after 24 hrs; format: functional; method in brief: as §5
smiles,measurement,setting,value
COc1cc(-c2nnc([S+]([O-])Cc3cccc(F)c3)s2)cc(OC)c1OC (stereo not given),inhibition at 50 µg/mL,Fusarium graminearum [1],14.9%
same,inhibition at 50 µg/mL,Fusarium oxysporum [2],11.7%
same,inhibition at 50 µg/mL,Cytospora [3],12%
COc1cccc(C[S+]([O-])c2nnc(-c3cc(OC)c(OC)c(OC)c3)s2)c1 (stereo not given),inhibition at 50 µg/mL,Fusarium graminearum [1],8.29%
same,inhibition at 50 µg/mL,Fusarium oxysporum [2],8.65%
same,inhibition at 50 µg/mL,Cytospora [3],11%
COc1cccc(C[S+]([O-])c2nnc(-c3cc(OC)c(OC)c(OC)c3)o2)c1 (stereo not given),inhibition at 50 µg/mL,Fusarium graminearum [1],37.7%
same,inhibition at 50 µg/mL,Fusarium oxysporum [2],30.5%
same,inhibition at 50 µg/mL,Cytospora [3],25.7%
COc1cc(-c2nnc([S+]([O-])Cc3ccccc3)s2)cc(OC)c1OC (stereo not given),inhibition at 50 µg/mL,Fusarium graminearum [1],26.9%
same,inhibition at 50 µg/mL,Fusarium oxysporum [2],15.5%
same,inhibition at 50 µg/mL,Cytospora [3],16%
COc1cc(-c2nnc([S+]([O-])Cc3ccc(F)cc3)s2)cc(OC)c1OC (stereo not given),inhibition at 50 µg/mL,Fusarium graminearum [1],6.4%
same,inhibition at 50 µg/mL,Fusarium oxysporum [2],2.54%
same,inhibition at 50 µg/mL,Cytospora [3],3.83%
COc1ccccc1C[S+]([O-])c1nnc(-c2cc(OC)c(OC)c(OC)c2)o1 (stereo not given),inhibition at 50 µg/mL,Fusarium graminearum [1],29.9%
same,inhibition at 50 µg/mL,Fusarium oxysporum [2],32.3%
same,inhibition at 50 µg/mL,Cytospora [3],18.2%
COc1cc(-c2nnc([S+]([O-])Cc3cccc([N+](=O)[O-])c3)s2)cc(OC)c1OC (stereo not given),inhibition at 50 µg/mL,Fusarium graminearum [1],5.45%
same,inhibition at 50 µg/mL,Fusarium oxysporum [2],3.31%
same,inhibition at 50 µg/mL,Cytospora [3],6.63%
CCOC(=O)C[S+]([O-])c1nnc(-c2cc(OC)c(OC)c(OC)c2)s1 (stereo not given),inhibition at 50 µg/mL,Fusarium graminearum [1],34.8%
same,inhibition at 50 µg/mL,Fusarium oxysporum [2],4.58%
same,inhibition at 50 µg/mL,Cytospora [3],8.42%
COc1cc(-c2nnc([S+]([O-])Cc3ccccc3Cl)o2)cc(OC)c1OC (stereo not given),inhibition at 50 µg/mL,Fusarium graminearum [1],7.79%
same,inhibition at 50 µg/mL,Fusarium oxysporum [2],7.04%
same,inhibition at 50 µg/mL,Cytospora [3],-0.33%
CCOC(=O)C[S+]([O-])c1nnc(-c2cc(OC)c(OC)c(OC)c2)o1 (stereo not given),inhibition at 50 µg/mL,Fusarium graminearum [1],18.1%
same,inhibition at 50 µg/mL,Fusarium oxysporum [2],1.47%
same,inhibition at 50 µg/mL,Cytospora [3],6.9%
Cc1cc(O)no1 [HYMEXAZOL],inhibition at 50 µg/mL,Fusarium graminearum [1],53.7%
same,inhibition at 50 µg/mL,Fusarium oxysporum [2],52.1%
same,inhibition at 50 µg/mL,Cytospora [3],52%
same,EC50,Fusarium graminearum [4],26.4 µg/mL
same,EC50,Cytospora [5],21.4 µg/mL
same,EC50,Thanatephorus cucumeris,40.4 µg/mL
same,EC50,Phytophthora infestans,25.1 µg/mL
same,EC50,Botrytis cinerea,5.12 µg/mL
same,EC50,Sclerotinia sclerotiorum [6],4.63 µg/mL
same,EC50,[7],15.8 µg/mL
same,permeability,Sclerotinia sclerotiorum [8],24.6%
same,Activity,Sclerotinia sclerotiorum [9],0.13 mg/mL
same,Activity,Sclerotinia sclerotiorum [10],0.124 mg/mL
same,Activity,Sclerotinia sclerotiorum [11],0.91 mg/mL
COc1cc(-c2nnc([S+]([O-])Cc3ccc(Cl)nc3)o2)cc(OC)c1OC (stereo not given),inhibition at 50 µg/mL,Fusarium graminearum [1],31.9%
same,inhibition at 50 µg/mL,Fusarium oxysporum [2],14.9%
same,inhibition at 50 µg/mL,Cytospora [3],11.9%
COc1cc(-c2nnc([S+]([O-])Cc3cccc(F)c3)o2)cc(OC)c1OC (stereo not given),inhibition at 50 µg/mL,Fusarium graminearum [1],7.29%
same,inhibition at 50 µg/mL,Fusarium oxysporum [2],-0.88%
same,inhibition at 50 µg/mL,Cytospora [3],-0.31%
COc1cc(-c2nnc([S+]([O-])Cc3ccccc3F)o2)cc(OC)c1OC (stereo not given),inhibition at 50 µg/mL,Fusarium graminearum [1],11.3%
same,inhibition at 50 µg/mL,Fusarium oxysporum [2],4.4%
same,inhibition at 50 µg/mL,Cytospora [3],2.82%
COc1cc(-c2nnc([S+]([O-])Cc3ccccc3)o2)cc(OC)c1OC (stereo not given),inhibition at 50 µg/mL,Fusarium graminearum [1],53.3%
same,inhibition at 50 µg/mL,Fusarium oxysporum [2],52.3%
same,inhibition at 50 µg/mL,Cytospora [3],56.1%
same,EC50,Fusarium graminearum [4],28.8 µg/mL
same,EC50,Fusarium oxysporum [12],58.5 µg/mL
same,EC50,Cytospora [5],64 µg/mL
same,EC50,Rhizoctonia solani,44.7 µg/mL
same,EC50,Thanatephorus cucumeris,23.4 µg/mL
same,EC50,Phytophthora infestans,33.1 µg/mL
same,EC50,Botrytis cinerea,21.6 µg/mL
same,EC50,Sclerotinia sclerotiorum [6],19.9 µg/mL
same,EC50,[7],39.4 µg/mL
same,Activity,Sclerotinia sclerotiorum [13],12.6%
same,Activity,Sclerotinia sclerotiorum [14],5.4%
same,permeability,Sclerotinia sclerotiorum [8],26.7%
same,Activity,Sclerotinia sclerotiorum [15],13.3%
same,Activity,Sclerotinia sclerotiorum [16],0.37 mg/mL
same,Activity,Sclerotinia sclerotiorum [17],8.8%
same,Activity,Sclerotinia sclerotiorum [18],0.12 mg/mL
same,Activity,Sclerotinia sclerotiorum [9],0.12 mg/mL
same,Activity,Sclerotinia sclerotiorum [10],0.125 mg/mL
same,Activity,Sclerotinia sclerotiorum [19],43%
same,Activity,Sclerotinia sclerotiorum [11],0.69 mg/mL
same,Activity,Sclerotinia sclerotiorum [20],0.19 mg/mL
CCOCC[S+]([O-])c1nnc(-c2cc(OC)c(OC)c(OC)c2)s1 (stereo not given),inhibition at 50 µg/mL,Fusarium graminearum [1],16.8%
same,inhibition at 50 µg/mL,Fusarium oxysporum [2],8.14%
same,inhibition at 50 µg/mL,Cytospora [3],16.1%
